Experimental data published in ChEMBL document CHEMBL2346555, “Efficacious cyclic N-acyl O-amino phenol duocarmycin prodrugs” (J Med Chem, 2013).

How the values were obtained:
[1] = Drug degradation in MeOH at 254 nM after 72 hrs by LC-MS analysis in presence of NaHCO3 and BnSH; type: physicochemical; details: MeOH with NaHCO3 and BnSH; read-out: Drug degradation
[2] = Drug degradation in THF at 254 nM after 48 hrs by LC-MS analysis in presence of NaHCO3 and BnNH2; type: physicochemical; details: THF with NaHCO3 and BnNH2; read-out: Drug degradation
[3] = Drug degradation in MeOH at 254 nM after 72 hrs by LC-MS analysis in presence of NaHCO3 and BnNH2; type: physicochemical; details: MeOH with NaHCO3 and BnNH2; read-out: Drug degradation
[4] = Drug degradation in THF at 254 nM after 72 hrs by LC-MS analysis in presence of NaHCO3 and BnSH; type: physicochemical; details: THF with NaHCO3 and BnSH; read-out: Drug degradation
[5] = Stability of the compound in THF at 254 nM under non basic condition in presence of BnSH; type: physicochemical; details: 0.254 µM
[6] = Drug degradation in THF at 254 nM after 72 hrs by LC-MS analysis in presence of NaHCO3 and BnNH2; type: physicochemical; details: THF with NaHCO3 and BnNH2; read-out: Drug degradation
[7] = test system: L1210; experiment: Cytotoxicity against mouse L1210 cells assessed as growth inhibition after 72 hrs by phosphatase assay; type: functional, cell-based; details: Mus musculus, L1210, 72 h
In short: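 L1210 mouse leukemia cells were seeded at 30,000 cells/mL in DMEM with 10% FBS and grown 24 h at 37 °C, 5% CO2. DMSO dilutions were then added at six concentrations between 0–100 or 0–1000 nM, in duplicate, for 72 h. Read-out: phosphatase substrate in 0.1 M NaOAc pH 5.5 with 0.1% Triton X-100, 5 min at 37 °C, stopped with NaOH, A405. IC50 is the average of ≥4 determinations.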

[8] = Half life of the compound in MeOH at 23 degC in presence of NaHCO3; type: physicochemical; details: MeOH with NaHCO3
[9] = Drug degradation in MeOH at 254 nM after 48 hrs by LC-MS analysis in presence of NaHCO3 and BnNH2; type: physicochemical; details: MeOH with NaHCO3 and BnNH2; read-out: Drug degradation
[10] = Drug degradation in MeOH at 254 nM after 2 hrs by LC-MS analysis in presence of NaHCO3 and BnSH; type: physicochemical; details: MeOH with NaHCO3 and BnSH; read-out: Drug degradation
[11] = Stability of the compound in MeOH at 254 nM after 2 hrs by LC-MS analysis in presence of NaHCO3 and BnNH2; type: physicochemical; details: 0.254 µM
[12] = Drug degradation in THF at 254 nM after 2 hrs by LC-MS analysis in presence of NaHCO3 and BnSH; type: physicochemical; details: THF with NaHCO3 and BnSH; read-out: Drug degradation
[13] = Drug degradation in THF at 254 nM after 2 hrs by LC-MS analysis in presence of NaHCO3 and BnNH2; type: physicochemical; details: THF with NaHCO3 and BnNH2; read-out: Drug degradation
[14] = Stability of the compound in THF at 254 nM under non basic condition in presence of BnNH2; type: physicochemical; details: 0.254 µM
[15] = Half life of the compound in HCl/EtOAc at 23 degC; type: physicochemical
[16] = Drug degradation in THF at 254 nM after 24 hrs by LC-MS analysis in presence of NaHCO3 and BnNH2; type: physicochemical; details: THF with NaHCO3 and BnNH2; read-out: Drug degradation
[17] = Drug degradation in MeOH at 254 nM after 24 hrs by LC-MS analysis in presence of NaHCO3 and BnSH; type: physicochemical; details: MeOH with NaHCO3 and BnSH; read-out: Drug degradation
[18] = Drug degradation in MeOH at 254 nM after 48 hrs by LC-MS analysis in presence of NaHCO3 and BnSH; type: physicochemical; details: MeOH with NaHCO3 and BnSH; read-out: Drug degradation
[19] = Drug degradation in THF at 254 nM after 24 hrs by LC-MS analysis in presence of NaHCO3 and BnSH; type: physicochemical; details: THF with NaHCO3 and BnSH; read-out: Drug degradation
[20] = Drug degradation in THF at 254 nM after 48 hrs by LC-MS analysis in presence of NaHCO3 and BnSH; type: physicochemical; details: THF with NaHCO3 and BnSH; read-out: Drug degradation
[21] = Drug degradation in MeOH at 254 nM after 24 hrs by LC-MS analysis in presence of NaHCO3 and BnNH2; type: physicochemical; details: MeOH with NaHCO3 and BnNH2; read-out: Drug degradation
[22] = Stability of the compound in THF at 23 degC after 5 days in presence of NaHCO3; type: physicochemical; details: 120 h
[23] = Stability of the compound in DMF/H2O at 23 degC after 5 days in presence of NaHCO3; type: physicochemical; details: 120 h
[24] = Stability of the compound in MeOH at 23 degC after 5 days in presence of NaHCO3; type: physicochemical; details: 120 h

CC(C)(C)OC(=O)N1C[C@@H](CCl)c2c1cc1c3c(cccc23)C(=O)NO1
degraded at 72 h, 0.254 µM [1]: 83%
degraded at 48 h, 0.254 µM [2]: 4%
degraded at 72 h, 0.254 µM [3]: 16%
degraded at 72 h, 0.254 µM [4]: 46%
Stability [5]: Stable
degraded at 72 h, 0.254 µM [6]: 3%
IC50 [7]: 650 nM
half-life [8]: 70 h
degraded at 48 h, 0.254 µM [9]: 15%
degraded at 2 h, 0.254 µM [10]: 33%
Stability [11]: Stable
degraded at 2 h, 0.254 µM [12]: 28%
degraded at 2 h [13]: 2%
Stability [14]: Stable
half-life [15]: 2 h
degraded at 24 h, 0.254 µM [16]: 3%
degraded at 24 h, 0.254 µM [17]: 58%
degraded at 48 h, 0.254 µM [18]: 75%
degraded at 24 h, 0.254 µM [19]: 33%
degraded at 48 h, 0.254 µM [20]: 39%
degraded at 24 h, 0.254 µM [21]: 9%

CN1Oc2cc3c(c4cccc(c24)C1=O)[C@H](CCl)CN3C(=O)OC(C)(C)C
IC50 [7]: 850 nM
Stability [22]: Stable
Stability [23]: Stable
half-life [15]: 24 h
Stability [24]: Stable
